Laboratory results published in the RNAGym collection of RNA variant scans (doi:10.1002/anie.201605470).

B1: Osa-1-4 twister ribozyme (parent)
chain: CCGCCUAACACUGCCAAUGCCGGUCCCAAGCCCGGAUAAAAGUGGAGGGGGCGG

Variants of: B1
Experiment: self-cleavage, relative activity (ratio to wild type); higher = more cleavage; co-transcriptional
Outline: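 The 48 positions downstream of the cleavage site in a 54-nucleotide Oryza sativa twister ribozyme template were synthesised at 97 % wild-type base and 1 % of each other base. The template was transcribed in vitro at 37 °C for 2 h, with self-cleavage allowed during transcription. Reads with or without upstream sequence after deep sequencing marked cleavage status, and relative activity is fraction cleaved normalised to wild type.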

Variant | self-cleavage
CCGCCUAAUACUGCCAAUGCCGGUCCCAAGCCCGGAUCAAAGUGGAGGGGGCGG [A38C C9U] | 0.78
CCGCCUAAGACUGCCAAUGCCGGUCCCAAGCCCGGAUCAAAGUGGAGGGGGCGG [A38C C9G] | 0.83
CCGCCUAAAACUGCCAAUGCCGGUCCCAAGCCCGGAUCAAAGUGGAGGGGGCGG [A38C C9A] | 0.37
CCGCCUAACACUGCCAAUGCCGGUCCCAAGCCCGGUUAAAAGUGGAGCGGGCGG [A36U G48C] | 0.09
CCGCCUAACACUGCCAAUGCCGGUCCCAAGCCCGGUUAAAAGUGGAGUGGGCGG [A36U G48U] | 0.08
CCGCCUAACACUGCCAAUGCCGGUCCCAAGCCCGGUUAAAAGUGGAGAGGGCGG [A36U G48A] | 0.12
CCGCCUAACACUGCCAAUGCCGGUCCCAAGCCCGGAUCAGAGUGGAGGGGGCGG [A38C A40G] | 0.84
CCGCCUAACACUGCCAAUGCCGGUCCCAAGCCCGGAUCAUAGUGGAGGGGGCGG [A38C A40U] | 0.6
CCGCCUAACACUGCCAAUGCCGGUCCCAAGCCCGGAUCACAGUGGAGGGGGCGG [A38C A40C] | 0.09
CCGCCUAACACAGCCAAUGCCGGUCCCAAGCCCGGUUAAAAGUGGAGGGGGCGG [A36U U12A] | 0.99
CCGCCUAACACCGCCAAUGCCGGUCCCAAGCCCGGUUAAAAGUGGAGGGGGCGG [A36U U12C] | 0.58
CCGCCUAACACGGCCAAUGCCGGUCCCAAGCCCGGUUAAAAGUGGAGGGGGCGG [A36U U12G] | 0.64
CCGCCUAACACUGCCAAUGCCGGUCCCAAGCCCGGAUCAAAGUGGAGGGGGCGG [A38C] | 1.02
CCGCCUAACACUGCCAAUGCCGGUCCCAAGCCCGGACAAAAGAGGAGGGGGCGG [U37C U43A] | 0.96
CCGCCUAACACUGCCAAUGCCGGUCCCAAGCCCGGACAAAAGGGGAGGGGGCGG [U37C U43G] | 0.66
CCGCCUAACACUGCCAAUGCCGGUCCCAAGCCCGGACAAAAGCGGAGGGGGCGG [U37C U43C] | 0.38
CCGCCUAACACUGCCAAUGCCGGUCCCAAGCCCGGUUAAAAGUGGAGGGGGCUG [A36U G53U] | 0.46
CCGCCUAACACUGCCAAUGCCGGUCCCAAGCCCGGUUAAAAGUGGAGGGGGCCG [A36U G53C] | 0.11
CCGCCUAACACUGCCAAUGCCGGUCCCAAGCCCGGUUAAAAGUGGAGGGGGCAG [A36U G53A] | 0.94
CCGCCUAACACUGCCAAUGCCGGUCCCAAGCCCGGUUAAAAGUGCAGGGGGCGG [A36U G45C] | 0.05
CCGCCUAACACUGCCAAUGCCGGUCCCAAGCCCGGUUAAAAGUGAAGGGGGCGG [A36U G45A] | 0.46
CCGCCUAACACUGCCAAUGCCGGUCCCAAGCCCGGUUAAAAGUGUAGGGGGCGG [A36U G45U] | 0.13
CCGCCUAACACUGCCAAUGCCGGUACCAAGCCCGGAUCAAAGUGGAGGGGGCGG [A38C C25A] | 0.07
CCGCCUAACACUGCCAAUGCCGGUGCCAAGCCCGGAUCAAAGUGGAGGGGGCGG [A38C C25G] | 0.06

Variant | self-cleavage
CCGCCUAACACUGCCAAUGCCGGUUCCAAGCCCGGAUCAAAGUGGAGGGGGCGG [A38C C25U] | 0.88
CCGCCUAACACUGCCAAUGCCGGUCCCAAGCCCGGUUAAAAGUUGAGGGGGCGG [A36U G44U] | 0.96
CCGCCUAACACUGCCAAUGCCGGUCCCAAGCCCGGUUAAAAGUAGAGGGGGCGG [A36U G44A] | 0.97
CCGCCUAACACUGCCAAUGCCGGUCCCAAGCCCGGUUAAAAGUCGAGGGGGCGG [A36U G44C] | 1.03
CCGCCUAACACUGCCAAUGCCGGUCCCAAGCCCGGUGAAAAGUGGAGGGGGCGG [A36U U37G] | 1.05
CCGCCUAACACUGCCAAUGCCGGUCCCAAGCCCGGUAAAAAGUGGAGGGGGCGG [A36U U37A] | 1.01
CCGCCUAACACUGCCAAUGCCGGUCCCAAGCCCGGUCAAAAGUGGAGGGGGCGG [A36U U37C] | 1.07
CCGCCUAACACUGCCAAUGCCGGUCCCAAGCCCGGUUAAAAGUGGAGGGGGCGU [A36U G54U] | 1.02
CCGCCUAACACUGCCAAUGCCGGUCCCAAGCCCGGUUAAAAGUGGAGGGGGCGC [A36U G54C] | 0.96
CCGCCUAACACUGCCAAUGCCGGUCCCAAGCCCGGUUAAAAGUGGAGGGGGCGA [A36U G54A] | 1.01
CCGCCUAACACUGCCAAUGCCGGUCCCAAGCCCGGAGAAAAGAGGAGGGGGCGG [U37G U43A] | 0.93
CCGCCUAACACUGCCAAUGCCGGUCCCAAGCCCGGAGAAAAGGGGAGGGGGCGG [U37G U43G] | 0.68
CCGCCUAACACUGCCAAUGCCGGUCCCAAGCCCGGAGAAAAGCGGAGGGGGCGG [U37G U43C] | 0.52
CCGCCUAACACUGCCAAUGCCGGUCCCAAGCCCGGAUCUAAGUGGAGGGGGCGG [A38C A39U] | 0.96
CCGCCUAACACUGCCAAUGCCGGUCCCAAGCCCGGAUCGAAGUGGAGGGGGCGG [A38C A39G] | 0.96
CCGCCUAACACUGCCAAUGCCGGUCCCAAGCCCGGAUCCAAGUGGAGGGGGCGG [A38C A39C] | 0.86
CCGCCUAACACUGCCAAUGCCGGGCCCAAGCCCGGUUAAAAGUGGAGGGGGCGG [A36U U24G] | 0.03
CCGCCUAACACUGCCAAUGCCGGACCCAAGCCCGGUUAAAAGUGGAGGGGGCGG [A36U U24A] | 0.27
CCGCCUAACACUGCCAAUGCCGGCCCCAAGCCCGGUUAAAAGUGGAGGGGGCGG [A36U U24C] | 0.45
CCGCCUAACACUGCUAAUGCCGGUCCCAAGCCCGGAUCAAAGUGGAGGGGGCGG [A38C C15U] | 0.57
CCGCCUAACACUGCAAAUGCCGGUCCCAAGCCCGGAUCAAAGUGGAGGGGGCGG [A38C C15A] | 0.31
CCGCCUAACACUGCGAAUGCCGGUCCCAAGCCCGGAUCAAAGUGGAGGGGGCGG [A38C C15G] | 0.11
CCGCCUAUCACUGCCAAUGCCGGUCCCAAGCCCGGAUCAAAGUGGAGGGGGCGG [A38C A8U] | 0.28
CCGCCUACCACUGCCAAUGCCGGUCCCAAGCCCGGAUCAAAGUGGAGGGGGCGG [A38C A8C] | 0.07
